System: Fibroblast
Assay: Multiplex assay against human fibroblast
Format: toxicity, cell-based
Procedure, shortened: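 Phenotypes for tubulin, mitochondrial mass and membrane permeability are expressed as per cents of healthy-nucleus cells. Cells were stained live at seeding with Hoechst33342, BioTracker Green Microtubule Cytoskeleton Dye, MitoTracker Red and Annexin V Alexa Fluor 680, then imaged after compound addition on a CQ1 microscope at 37°C and 5% CO2. Machine-learning gating in CellPathfinder separated Hoechst high-intensity objects from normal cells, divided normal cells by nuclear state (healthy, pyknosed, fragmented) and divided pyknosed cells into mitotic or apoptotic.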

[1] = 12 h, 1 µM, compound concentration 1 uM, replicate 1
[2] = 12 h, 1 µM, compound concentration 1 uM, replicate 2
[3] = 12 h, 10 µM, compound concentration 10 uM, replicate 1
[4] = 12 h, 10 µM, compound concentration 10 uM, replicate 2
[5] = 24 h, 1 µM, compound concentration 1 uM, replicate 1
[6] = 24 h, 1 µM, compound concentration 1 uM, replicate 2
[7] = 24 h, 10 µM, compound concentration 10 uM, replicate 1
[8] = 24 h, 10 µM, compound concentration 10 uM, replicate 2
[9] = 48 h, 1 µM, compound concentration 1 uM, replicate 1
[10] = 48 h, 1 µM, compound concentration 1 uM, replicate 2
[11] = 48 h, 10 µM, compound concentration 10 uM, replicate 1
[12] = 48 h, 10 µM, compound concentration 10 uM, replicate 2

Structure (SMILES): CC(/C=C1\SC(=S)N(CCCC(=O)Nc2ccc(C(=O)O)c(O)c2)C1=O)=C\c1ccccc1
- Population Apoptotic (%) [1]: 50%
- Population Fragmented Nuclei (%) [1]: 14%
- Population Healthy Nuclei (%) [1]: 71%
- Population Hoechst High Intensity Objects (%) [1]: 2%
- Population Membrane Permeable-Phenotype (%) [1]: 0%
- Population Mitochondria Different-Phenotype (%) [1]: 2%
- Population Mitotic Cells (%) [1]: 50%
- Population Normal (%) [1]: 97%
- Population Pyknosed Nuclei (%) [1]: 13%
- Population Tubulin-Different-Phenotype (%) [1]: 28%
- Total Cell Count [1]: 206
- Population Apoptotic (%) [2]: 33%
- Population Fragmented Nuclei (%) [2]: 19%
- Population Healthy Nuclei (%) [2]: 60%
- Population Hoechst High Intensity Objects (%) [2]: 3%
- Population Membrane Permeable-Phenotype (%) [2]: 13%
- Population Mitochondria Different-Phenotype (%) [2]: 9%
- Population Mitotic Cells (%) [2]: 66%
- Population Normal (%) [2]: 96%
- Population Pyknosed Nuclei (%) [2]: 19%
- Population Tubulin-Different-Phenotype (%) [2]: 54%
- Total Cell Count [2]: 157
- Population Apoptotic (%) [3]: 56%
- Population Fragmented Nuclei (%) [3]: 15%
- Population Healthy Nuclei (%) [3]: 70%
- Population Hoechst High Intensity Objects (%) [3]: 2%
- Population Membrane Permeable-Phenotype (%) [3]: 0%
- Population Mitochondria Different-Phenotype (%) [3]: 5%
- Population Mitotic Cells (%) [3]: 43%
- Population Normal (%) [3]: 97%
- Population Pyknosed Nuclei (%) [3]: 13%
- Population Tubulin-Different-Phenotype (%) [3]: 44%
- Total Cell Count [3]: 123
- Population Apoptotic (%) [4]: 40%
- Population Fragmented Nuclei (%) [4]: 19%
- Population Healthy Nuclei (%) [4]: 48%
- Population Hoechst High Intensity Objects (%) [4]: 4%
- Population Membrane Permeable-Phenotype (%) [4]: 8%
- Population Mitotic Cells (%) [4]: 59%
- Population Normal (%) [4]: 95%
- Population Pyknosed Nuclei (%) [4]: 31%
- Population Tubulin-Different-Phenotype (%) [4]: 54%
- Total Cell Count [4]: 122
- Population Apoptotic (%) [5]: 54%
- Population Fragmented Nuclei (%) [5]: 17%
- Population Healthy Nuclei (%) [5]: 72%
- Population Hoechst High Intensity Objects (%) [5]: 1%
- Population Membrane Permeable-Phenotype (%) [5]: 2%
- Population Mitochondria Different-Phenotype (%) [5]: 4%
- Population Mitotic Cells (%) [5]: 45%
- Population Normal (%) [5]: 98%
- Population Pyknosed Nuclei (%) [5]: 10%
- Population Tubulin-Different-Phenotype (%) [5]: 25%
- Total Cell Count [5]: 208
- Population Apoptotic (%) [6]: 33%
- Population Healthy Nuclei (%) [6]: 63%
- Population Hoechst High Intensity Objects (%) [6]: 2%
- Population Membrane Permeable-Phenotype (%) [6]: 5%
- Population Mitochondria Different-Phenotype (%) [6]: 12%
- Population Mitotic Cells (%) [6]: 66%
- Population Normal (%) [6]: 97%
- Population Pyknosed Nuclei (%) [6]: 19%
- Population Tubulin-Different-Phenotype (%) [6]: 44%
- Total Cell Count [6]: 144
- Population Apoptotic (%) [7]: 66%
- Population Fragmented Nuclei (%) [7]: 11%
- Population Healthy Nuclei (%) [7]: 81%
- Population Hoechst High Intensity Objects (%) [7]: 0%
- Population Membrane Permeable-Phenotype (%) [7]: 0%
- Population Mitochondria Different-Phenotype (%) [7]: 4%
- Population Mitotic Cells (%) [7]: 33%
- Population Normal (%) [7]: 99%
- Population Pyknosed Nuclei (%) [7]: 7%
- Population Tubulin-Different-Phenotype (%) [7]: 25%
- Total Cell Count [7]: 119
- Population Apoptotic (%) [8]: 53%
- Population Fragmented Nuclei (%) [8]: 20%
- Population Healthy Nuclei (%) [8]: 53%
- Population Hoechst High Intensity Objects (%) [8]: 4%
- Population Membrane Permeable-Phenotype (%) [8]: 11%
- Population Mitotic Cells (%) [8]: 46%
- Population Normal (%) [8]: 95%
- Population Pyknosed Nuclei (%) [8]: 26%
- Population Tubulin-Different-Phenotype (%) [8]: 70%
- Total Cell Count [8]: 120
- Population Apoptotic (%) [9]: 78%
- Population Fragmented Nuclei (%) [9]: 24%
- Population Healthy Nuclei (%) [9]: 66%
- Population Hoechst High Intensity Objects (%) [9]: 3%
- Population Membrane Permeable-Phenotype (%) [9]: 1%
- Population Mitochondria Different-Phenotype (%) [9]: 2%
- Population Mitotic Cells (%) [9]: 21%
- Population Normal (%) [9]: 96%
- Population Pyknosed Nuclei (%) [9]: 9%
- Population Tubulin-Different-Phenotype (%) [9]: 31%
- Total Cell Count [9]: 216
- Population Apoptotic (%) [10]: 45%
- Population Fragmented Nuclei (%) [10]: 29%
- Population Healthy Nuclei (%) [10]: 56%
- Population Hoechst High Intensity Objects (%) [10]: 1%
- Population Membrane Permeable-Phenotype (%) [10]: 7%
- Population Mitochondria Different-Phenotype (%) [10]: 6%
- Population Mitotic Cells (%) [10]: 54%
- Population Normal (%) [10]: 98%
- Population Pyknosed Nuclei (%) [10]: 14%
- Population Tubulin-Different-Phenotype (%) [10]: 44%
- Total Cell Count [10]: 159
- Population Apoptotic (%) [11]: 46%
- Population Fragmented Nuclei (%) [11]: 18%
- Population Healthy Nuclei (%) [11]: 69%
- Population Hoechst High Intensity Objects (%) [11]: 0%
- Population Membrane Permeable-Phenotype (%) [11]: 0%
- Population Mitochondria Different-Phenotype (%) [11]: 1%
- Population Mitotic Cells (%) [11]: 53%
- Population Normal (%) [11]: 100%
- Population Pyknosed Nuclei (%) [11]: 12%
- Population Tubulin-Different-Phenotype (%) [11]: 33%
- Total Cell Count [11]: 124
- Population Apoptotic (%) [12]: 59%
- Population Fragmented Nuclei (%) [12]: 34%
- Population Healthy Nuclei (%) [12]: 46%
- Population Hoechst High Intensity Objects (%) [12]: 3%
- Population Membrane Permeable-Phenotype (%) [12]: 5%
- Population Mitochondria Different-Phenotype (%) [12]: 5%
- Population Mitotic Cells (%) [12]: 40%
- Population Normal (%) [12]: 96%
- Population Pyknosed Nuclei (%) [12]: 19%
- Population Tubulin-Different-Phenotype (%) [12]: 58%
- Total Cell Count [12]: 118
